Experiments:
Interstitial collagenase = molecular target: T1, Interstitial collagenase (Homo sapiens, UniProt P03956); experiment: Inhibition of MMP1 using Mca-Lys-Pro-Leu-Gly-Leu-Dap(Dnp)-Ala-Arg-NH2 as substrate preincubated for 4 hrs measured every 15 secs for 20 mins by fluorescence analysis
T1 sequence (P03956 whole entry): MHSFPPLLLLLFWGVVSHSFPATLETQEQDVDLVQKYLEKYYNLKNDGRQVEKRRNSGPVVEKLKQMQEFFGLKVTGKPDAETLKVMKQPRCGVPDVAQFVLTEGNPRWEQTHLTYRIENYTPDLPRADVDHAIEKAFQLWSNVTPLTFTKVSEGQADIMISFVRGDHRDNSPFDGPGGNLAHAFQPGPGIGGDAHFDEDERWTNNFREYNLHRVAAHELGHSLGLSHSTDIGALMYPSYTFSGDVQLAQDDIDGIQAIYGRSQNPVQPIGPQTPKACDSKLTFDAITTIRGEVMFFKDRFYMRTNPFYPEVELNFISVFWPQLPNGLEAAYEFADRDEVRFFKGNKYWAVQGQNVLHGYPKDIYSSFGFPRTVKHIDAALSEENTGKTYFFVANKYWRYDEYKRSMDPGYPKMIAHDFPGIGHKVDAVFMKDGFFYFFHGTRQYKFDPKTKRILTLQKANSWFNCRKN
In short: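 Pro-MMP1 activated with 2 mM APMA, 2 h, 37 °C. Enzyme at 2.0 nM final was preincubated 4 h at 25 °C with inhibitor at seven concentrations in Tris 50 mM pH 7.5, NaCl 150 mM, CaCl2 10 mM, Brij 35 0.05%, DMSO 1%. Substrate was 2 μM final, read ex 325/em 395 nm every 15 s for 20 min. IC50 from Vi/Vo = 1/(1+[I]/IC50); mean of three experiments.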

[1] = molecular target: 72 kDa type IV collagenase (Homo sapiens, UniProt P08253); experiment: Inhibition of human recombinant MMP2 using Mca-Lys-Pro-Leu-Gly-Leu-Dap(Dnp)-Ala-Arg-NH2 as substrate preincubated for 4 hrs measured every 15 secs for 20 mins by fluorescence analysis
Sequence of 72 kDa type IV collagenase (P08253 whole entry): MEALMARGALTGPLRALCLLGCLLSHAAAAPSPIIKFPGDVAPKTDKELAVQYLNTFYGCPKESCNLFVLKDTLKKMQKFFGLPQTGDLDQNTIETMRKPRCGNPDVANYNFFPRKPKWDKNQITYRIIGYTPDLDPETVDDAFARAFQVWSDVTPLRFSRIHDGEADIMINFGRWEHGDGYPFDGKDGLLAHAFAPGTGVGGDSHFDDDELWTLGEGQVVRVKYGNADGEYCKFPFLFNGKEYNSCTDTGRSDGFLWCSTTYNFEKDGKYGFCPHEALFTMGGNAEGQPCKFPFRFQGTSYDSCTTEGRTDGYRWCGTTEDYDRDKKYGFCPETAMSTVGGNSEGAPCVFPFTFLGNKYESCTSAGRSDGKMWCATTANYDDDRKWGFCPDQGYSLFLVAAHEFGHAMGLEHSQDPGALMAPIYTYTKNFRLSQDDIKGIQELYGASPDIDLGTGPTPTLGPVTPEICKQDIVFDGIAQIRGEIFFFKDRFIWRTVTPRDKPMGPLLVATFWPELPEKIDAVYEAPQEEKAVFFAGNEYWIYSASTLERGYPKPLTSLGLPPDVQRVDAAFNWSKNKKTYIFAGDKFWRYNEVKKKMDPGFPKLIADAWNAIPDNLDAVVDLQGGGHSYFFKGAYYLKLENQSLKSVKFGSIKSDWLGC
In short: (§1)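 The proenzymes were activated with 2 mM APMA for 1 h at 37 °C. Final enzyme was 0.5 nM for MMP2 and 1.5 nM for MMP8. Each was incubated 4 h at 25 °C with seven inhibitor concentrations in pH 7.5 Tris/NaCl/CaCl2/Brij 35/1% DMSO buffer. With 2 μM substrate, fluorescence (325/395 nm) was read every 15 s for 20 min. IC50 came from fractional initial velocity; mean of three independent runs.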

Stromelysin-1 = Stromelysin-1 (Homo sapiens, UniProt P08254); experiment: Inhibition of MMP3 using Mca-Arg-Pro-Lys-Pro-Val-Glu-Nva-Trp-Arg-Lys(Dnp)-NH2 as substrate preincubated for 4 hrs measured every 15 secs for 20 mins by fluorescence analysis
Sequence of Stromelysin-1 (P08254 whole entry): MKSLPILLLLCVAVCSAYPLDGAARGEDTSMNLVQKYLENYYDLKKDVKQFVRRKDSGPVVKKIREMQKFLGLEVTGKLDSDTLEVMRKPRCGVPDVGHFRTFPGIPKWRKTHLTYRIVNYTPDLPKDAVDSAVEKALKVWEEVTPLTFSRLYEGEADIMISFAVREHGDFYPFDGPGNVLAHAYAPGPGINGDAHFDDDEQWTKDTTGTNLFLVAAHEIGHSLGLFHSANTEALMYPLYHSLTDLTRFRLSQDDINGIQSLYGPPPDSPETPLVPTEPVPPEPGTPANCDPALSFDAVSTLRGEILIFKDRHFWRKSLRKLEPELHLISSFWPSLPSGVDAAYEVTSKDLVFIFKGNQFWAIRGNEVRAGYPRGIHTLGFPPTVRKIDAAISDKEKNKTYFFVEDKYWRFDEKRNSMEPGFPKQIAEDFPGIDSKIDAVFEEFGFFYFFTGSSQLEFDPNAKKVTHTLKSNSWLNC
In short: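 Pro-MMP3 activated with trypsin 5 μg/mL, 30 min, 37 °C, then soybean trypsin inhibitor 62 μg/mL. Enzyme at 5 nM final was incubated 4 h at 25 °C with seven inhibitor concentrations in Tris 50 mM pH 7.5, NaCl 150 mM, CaCl2 10 mM, Brij 35 0.05%, DMSO 1%.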

Matrilysin = molecular target: T2, Matrilysin (Homo sapiens, UniProt P09237); experiment: Inhibition of MMP7 using Mca-Lys-Pro-Leu-Gly-Leu-Dap(Dnp)-Ala-Arg-NH2 as substrate preincubated for 4 hrs measured every 15 secs for 20 mins by fluorescence analysis
T2 sequence (P09237 whole entry): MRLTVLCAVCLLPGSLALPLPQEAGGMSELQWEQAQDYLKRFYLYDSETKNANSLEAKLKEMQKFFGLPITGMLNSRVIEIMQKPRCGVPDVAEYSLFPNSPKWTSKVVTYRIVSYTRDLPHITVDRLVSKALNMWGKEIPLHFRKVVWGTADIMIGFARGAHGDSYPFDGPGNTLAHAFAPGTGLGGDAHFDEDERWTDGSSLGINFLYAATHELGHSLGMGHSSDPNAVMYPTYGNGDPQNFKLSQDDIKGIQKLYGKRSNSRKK
In short: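 Pro-MMP7 activated with 3.3 mM APMA, 2 h, 37 °C, then used at 1.3 nM final. Enzyme was preincubated with seven inhibitor concentrations for 4 h at 25 °C in pH 7.5 Tris buffer with NaCl, CaCl2, Brij 35 and 1% DMSO. Fluorogenic substrate 2 μM final; fluorescence (325/395 nm) recorded every 15 s for 20 min. IC50 from initial-velocity ratio; mean of three experiments.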

Neutrophil collagenase = Neutrophil collagenase (Homo sapiens, UniProt P22894); experiment: Inhibition of human recombinant MMP8 using Mca-Lys-Pro-Leu-Gly-Leu-Dap(Dnp)-Ala-Arg-NH2 as substrate preincubated for 4 hrs measured every 15 secs for 20 mins by fluorescence analysis; in short: as §1
Sequence of Neutrophil collagenase (P22894 whole entry): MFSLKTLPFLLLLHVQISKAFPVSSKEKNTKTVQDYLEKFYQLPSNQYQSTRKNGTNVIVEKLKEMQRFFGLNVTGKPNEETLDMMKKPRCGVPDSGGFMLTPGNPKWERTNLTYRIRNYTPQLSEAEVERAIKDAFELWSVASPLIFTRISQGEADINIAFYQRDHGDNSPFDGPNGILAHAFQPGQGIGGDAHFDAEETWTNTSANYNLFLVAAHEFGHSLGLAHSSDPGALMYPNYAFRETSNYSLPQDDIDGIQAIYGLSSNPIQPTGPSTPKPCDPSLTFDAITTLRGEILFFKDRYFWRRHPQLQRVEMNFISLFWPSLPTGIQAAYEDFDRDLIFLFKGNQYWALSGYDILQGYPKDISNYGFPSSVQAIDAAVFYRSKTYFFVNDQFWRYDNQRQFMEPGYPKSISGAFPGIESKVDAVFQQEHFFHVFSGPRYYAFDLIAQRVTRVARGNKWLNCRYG

[2] = molecular target: Matrix metalloproteinase-9 (Homo sapiens, UniProt P14780); experiment: Inhibition of human recombinant MMP9 using Mca-Lys-Pro-Leu-Gly-Leu-Dap(Dnp)-Ala-Arg-NH2 as substrate preincubated for 4 hrs measured every 15 secs for 20 mins by fluorescence analysis
Sequence of Matrix metalloproteinase-9 (P14780 whole entry): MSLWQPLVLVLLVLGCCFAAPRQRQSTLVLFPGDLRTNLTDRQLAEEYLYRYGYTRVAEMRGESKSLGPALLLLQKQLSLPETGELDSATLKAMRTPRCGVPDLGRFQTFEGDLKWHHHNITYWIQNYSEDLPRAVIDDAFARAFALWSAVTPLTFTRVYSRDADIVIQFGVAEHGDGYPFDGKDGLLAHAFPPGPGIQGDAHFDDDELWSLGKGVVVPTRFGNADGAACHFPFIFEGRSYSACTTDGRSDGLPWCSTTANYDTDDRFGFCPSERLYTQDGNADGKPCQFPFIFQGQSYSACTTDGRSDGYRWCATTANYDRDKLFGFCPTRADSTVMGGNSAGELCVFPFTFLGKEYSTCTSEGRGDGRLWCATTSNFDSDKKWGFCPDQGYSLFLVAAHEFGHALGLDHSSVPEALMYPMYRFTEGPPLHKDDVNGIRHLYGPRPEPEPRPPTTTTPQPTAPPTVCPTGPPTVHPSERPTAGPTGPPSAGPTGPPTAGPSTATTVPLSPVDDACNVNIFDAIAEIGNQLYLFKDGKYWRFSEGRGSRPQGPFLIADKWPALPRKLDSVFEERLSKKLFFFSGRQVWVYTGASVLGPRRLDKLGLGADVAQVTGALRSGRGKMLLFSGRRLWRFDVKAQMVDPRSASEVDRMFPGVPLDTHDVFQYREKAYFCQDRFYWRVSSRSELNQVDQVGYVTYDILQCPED
In short: (§2)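 APMA activation at 1 mM, 1 h, 37 °C. Final enzyme was 0.3 nM for MMP13 and 1.3 nM for MMP9. Enzyme and inhibitor (seven concentrations) were incubated 4 h at 25 °C in Tris 50 mM pH 7.5 buffer with 150 mM NaCl, 10 mM CaCl2, 0.05% Brij 35, 1% DMSO. Substrate 2 μM final, ex 325/em 395 nm, every 15 s over 20 min. IC50 via Vi/Vo = 1/(1+[I]/IC50); three experiments averaged.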

[3] = molecular target: Macrophage metalloelastase (Homo sapiens, UniProt P39900); experiment: Inhibition of MMP12 using Mca-Lys-Pro-Leu-Gly-Leu-Dap(Dnp)-Ala-Arg-NH2 as substrate preincubated for 4 hrs measured every 15 secs for 20 mins by fluorescence analysis
Sequence of Macrophage metalloelastase (P39900 whole entry): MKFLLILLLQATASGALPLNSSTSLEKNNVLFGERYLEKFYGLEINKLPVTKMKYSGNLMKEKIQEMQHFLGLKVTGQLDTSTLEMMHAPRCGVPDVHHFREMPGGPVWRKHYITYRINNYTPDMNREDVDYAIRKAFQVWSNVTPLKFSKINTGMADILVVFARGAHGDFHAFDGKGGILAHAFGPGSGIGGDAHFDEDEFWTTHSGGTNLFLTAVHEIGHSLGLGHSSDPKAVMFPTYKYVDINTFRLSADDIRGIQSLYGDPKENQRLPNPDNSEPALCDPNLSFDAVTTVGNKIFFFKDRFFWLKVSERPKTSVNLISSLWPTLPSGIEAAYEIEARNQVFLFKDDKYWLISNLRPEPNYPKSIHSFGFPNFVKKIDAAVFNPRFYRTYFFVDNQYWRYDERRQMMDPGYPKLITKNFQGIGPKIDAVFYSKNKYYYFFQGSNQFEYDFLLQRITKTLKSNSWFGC
In short: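 Pro-MMP12 was autoactivated for 30 h at 37 °C in assay buffer (Tris 50 mM pH 7.5, NaCl 150 mM, CaCl2 10 mM, Brij 35 0.05%, DMSO 1%). Enzyme at 1.0 nM final was incubated 4 h at 25 °C with seven inhibitor concentrations. Substrate 2 μM final, fluorescence ex 325/em 395 nm every 15 s for 20 min. IC50 via initial-velocity equation; mean of three experiments.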

Collagenase 3 = Collagenase 3 (Homo sapiens, UniProt P45452); experiment: Inhibition of MMP13 using Mca-Lys-Pro-Leu-Gly-Leu-Dap(Dnp)-Ala-Arg-NH2 as substrate preincubated for 4 hrs measured every 15 secs for 20 mins by fluorescence analysis; in short: as §2
[4] = molecular target: Matrix metalloproteinase-14 (Homo sapiens, UniProt P50281); experiment: Inhibition of human recombinant MMP14 using Mca-Lys-Pro-Leu-Gly-Leu-Dap(Dnp)-Ala-Arg-NH2 as substrate preincubated for 4 hrs measured every 15 secs for 20 mins by fluorescence analysis
In short: (§3)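 Catalytic domains of MMP14 (1.0 nM final) and MMP16 (15 nM), and TACE (7.5 nM), were incubated 4 h at 25 °C with seven inhibitor concentrations. Buffer was Tris 50 mM pH 7.5, NaCl 150 mM, CaCl2 10 mM, Brij 35 0.05%, DMSO 1%. Substrate 2 μM final; hydrolysis read at 325/395 nm every 15 s for 20 min. IC50 from Vi/Vo = 1/(1+[I]/IC50); mean of three experiments.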

[5] = molecular target: Matrix metalloproteinase-16 (Homo sapiens, UniProt P51512); experiment: Inhibition of human recombinant MMP16 using Mca-Lys-Pro-Leu-Gly-Leu-Dap(Dnp)-Ala-Arg-NH2 as substrate preincubated for 4 hrs measured every 15 secs for 20 mins by fluorescence analysis; in short: as §3
Sequence of Matrix metalloproteinase-16 (P51512 whole entry, the tested form may be a part): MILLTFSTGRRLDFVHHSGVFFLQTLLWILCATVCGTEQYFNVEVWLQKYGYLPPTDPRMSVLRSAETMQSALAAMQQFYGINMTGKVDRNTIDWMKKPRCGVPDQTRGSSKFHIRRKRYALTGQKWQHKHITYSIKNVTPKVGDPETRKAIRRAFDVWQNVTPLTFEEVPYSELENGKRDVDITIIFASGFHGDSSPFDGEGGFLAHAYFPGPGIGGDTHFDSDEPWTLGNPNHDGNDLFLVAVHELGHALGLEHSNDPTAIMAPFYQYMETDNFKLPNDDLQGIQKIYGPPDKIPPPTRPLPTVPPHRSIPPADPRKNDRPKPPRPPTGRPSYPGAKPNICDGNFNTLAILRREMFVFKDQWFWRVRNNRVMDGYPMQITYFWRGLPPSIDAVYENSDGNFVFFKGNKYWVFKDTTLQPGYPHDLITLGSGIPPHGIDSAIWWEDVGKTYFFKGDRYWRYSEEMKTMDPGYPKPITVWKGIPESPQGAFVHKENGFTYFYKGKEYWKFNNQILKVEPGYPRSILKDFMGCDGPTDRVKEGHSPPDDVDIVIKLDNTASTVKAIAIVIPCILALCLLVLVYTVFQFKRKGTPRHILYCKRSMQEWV

[6] = molecular target: Disintegrin and metalloproteinase domain-containing protein 17 (Homo sapiens, UniProt P78536); experiment: Inhibition of TACE using Mca-Lys-Pro-Leu-Gly-Leu-Dap(Dnp)-Ala-Arg-NH2 as substrate preincubated for 4 hrs measured every 15 secs for 20 mins by fluorescence analysis; in short: as §3
Sequence of Disintegrin and metalloproteinase domain-containing protein 17 (P78536 whole entry, the tested form may be a part): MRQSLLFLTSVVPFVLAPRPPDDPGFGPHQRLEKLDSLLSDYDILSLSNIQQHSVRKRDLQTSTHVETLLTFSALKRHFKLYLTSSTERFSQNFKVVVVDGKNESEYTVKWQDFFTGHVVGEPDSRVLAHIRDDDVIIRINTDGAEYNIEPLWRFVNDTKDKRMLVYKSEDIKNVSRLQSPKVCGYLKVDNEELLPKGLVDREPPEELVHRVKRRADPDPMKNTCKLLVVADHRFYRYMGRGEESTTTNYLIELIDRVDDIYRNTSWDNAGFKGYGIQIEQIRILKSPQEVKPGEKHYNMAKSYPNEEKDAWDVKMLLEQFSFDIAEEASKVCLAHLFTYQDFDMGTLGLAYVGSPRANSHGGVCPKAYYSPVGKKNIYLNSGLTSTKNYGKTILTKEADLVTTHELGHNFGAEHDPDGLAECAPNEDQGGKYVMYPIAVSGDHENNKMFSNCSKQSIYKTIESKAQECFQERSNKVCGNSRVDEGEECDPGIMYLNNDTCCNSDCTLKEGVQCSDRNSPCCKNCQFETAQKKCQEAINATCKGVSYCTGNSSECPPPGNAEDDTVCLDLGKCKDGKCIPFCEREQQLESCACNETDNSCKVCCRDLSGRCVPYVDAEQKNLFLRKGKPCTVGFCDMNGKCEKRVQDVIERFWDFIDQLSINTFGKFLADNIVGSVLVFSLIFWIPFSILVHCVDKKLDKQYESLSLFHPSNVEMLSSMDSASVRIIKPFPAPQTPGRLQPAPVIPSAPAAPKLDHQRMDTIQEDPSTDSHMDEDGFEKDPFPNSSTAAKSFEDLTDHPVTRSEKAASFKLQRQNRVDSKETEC

[7] = Stability in D2O assessed as compound decomposition at pD 2 after 24 hrs by NMR spectroscopy; type: physicochemical; conditions: pH 2, read-out: Drug metabolism
[8] = Stability in D2O assessed as compound decomposition at pD 2 after 48 hrs by NMR spectroscopy; type: physicochemical; conditions: pH 2, read-out: Drug metabolism
[9] = Stability in D2O assessed as compound decomposition at pD 2 after 5 days by NMR spectroscopy; type: physicochemical; conditions: pH 2, read-out: Drug metabolism
[10] = Stability in D2O assessed as compound decomposition at pD 2 after 10 days by NMR spectroscopy; type: physicochemical; conditions: pH 2, read-out: Drug metabolism
[11] = Stability in D2O assessed as compound decomposition at pD 7 after 24 hrs by NMR spectroscopy; type: physicochemical; conditions: pH 7, read-out: Drug metabolism
[12] = Stability in D2O assessed as compound decomposition at pD 7 after 3 days by NMR spectroscopy; type: physicochemical; conditions: pH 7, read-out: Drug metabolism
[13] = Stability in D2O assessed as compound decomposition at pD 7 after 5 days by NMR spectroscopy; type: physicochemical; conditions: pH 7, read-out: Drug metabolism
[14] = Stability in D2O assessed as compound decomposition at pD 7 after 20 days by NMR spectroscopy; type: physicochemical; conditions: pH 7, read-out: Drug metabolism

Compound | IC50 (Interstitial collagenase) [nM] | IC50 [1] [nM] | IC50 (Stromelysin-1) [nM] | IC50 (Matrilysin) [nM] | IC50 (Neutrophil collagenase) [nM] | IC50 [2] [nM] | IC50 [3] [nM] | IC50 (Collagenase 3) [nM] | IC50 [4] [nM] | IC50 [5] [nM] | IC50 [6] [nM] | degraded at 24 h [7] [%] | degraded at 48 h [8] [%] | degraded at 120 h [9] [%] | degraded at 240 h [10] [%] | degraded at 24 h [11] [%] | degraded at 72 h [12] [%] | degraded at 120 h [13] [%] | degraded at 480 h [14] [%]
COc1ccc(S(=O)(=O)N2CC(=O)N(O)C(=O)[C@H]2C(C)C)cc1 | 4900 | 1200 | 3400 | 39000 | 300 | 690 | 66 | 300 | 2200 | 1100 | 33000 | < 1 | 2 | 5 | 8 | < 1 | 3 | 6 | 7
CC(C)[C@@H]1C(=O)N(O)C(=O)CN1S(=O)(=O)c1ccc(-c2ccccc2)cc1 | 1300 | 240 | 3900 | – | 67 | 660 | 19 | 52 | 3900 | 2200 | 16000 | – | – | – | – | – | – | – | –
CC(C)[C@@H]1C(=O)N(O)C(=O)CN1S(=O)(=O)c1ccc(Oc2ccccc2)cc1 | 1600 | 30 | 220 | – | 21 | 30 | 23 | 9.5 | 83 | 39 | 10000 | – | – | – | – | – | – | – | –
CC(C)[C@H](C(=O)NO)N(CC(=O)O)S(=O)(=O)c1ccc(Oc2ccccc2)cc1 | – | – | 6.7 | – | – | – | – | – | – | – | – | – | – | – | – | – | – | – | –
COc1ccc(S(=O)(=O)N(Cc2cccnc2)[C@@H](C(=O)NO)C(C)C)cc1 [CGS-27023A] | – | – | – | 380 | – | – | – | – | – | – | – | – | – | – | – | – | – | – | –
